Laboratory results taken from ChEMBL document CHEMBL3232837, “Synthesis and evaluation of new Hsp90 inhibitors based on a 1,4,5-trisubstituted 1,2,3-triazole scaffold” (J Med Chem, 2014).
pIC50: −log10 of the molar value. Activity calls are given as the source filed them. The calls are words filed in the database; no cut-off is given here.

Assays:
Histone deacetylase 5 = Histone deacetylase 5 (Homo sapiens, UniProt Q9UQL6); assay: Inhibition of human HDAC-5 using RHKK(Ac) as substrate by fluorescence assay
Histone deacetylase 1 = Histone deacetylase 1 (Homo sapiens, UniProt Q13547); assay: Inhibition of human HDAC-1 using RHKK(Ac) as substrate by fluorescence assay
[1] = biological target: T1, Protein deacetylase HDAC6 (Homo sapiens, UniProt Q9UBN7); assay: Inhibition of human HDAC-6 using RHKK(Ac) as substrate by fluorescence assay
T1 sequence (Q9UBN7 whole entry): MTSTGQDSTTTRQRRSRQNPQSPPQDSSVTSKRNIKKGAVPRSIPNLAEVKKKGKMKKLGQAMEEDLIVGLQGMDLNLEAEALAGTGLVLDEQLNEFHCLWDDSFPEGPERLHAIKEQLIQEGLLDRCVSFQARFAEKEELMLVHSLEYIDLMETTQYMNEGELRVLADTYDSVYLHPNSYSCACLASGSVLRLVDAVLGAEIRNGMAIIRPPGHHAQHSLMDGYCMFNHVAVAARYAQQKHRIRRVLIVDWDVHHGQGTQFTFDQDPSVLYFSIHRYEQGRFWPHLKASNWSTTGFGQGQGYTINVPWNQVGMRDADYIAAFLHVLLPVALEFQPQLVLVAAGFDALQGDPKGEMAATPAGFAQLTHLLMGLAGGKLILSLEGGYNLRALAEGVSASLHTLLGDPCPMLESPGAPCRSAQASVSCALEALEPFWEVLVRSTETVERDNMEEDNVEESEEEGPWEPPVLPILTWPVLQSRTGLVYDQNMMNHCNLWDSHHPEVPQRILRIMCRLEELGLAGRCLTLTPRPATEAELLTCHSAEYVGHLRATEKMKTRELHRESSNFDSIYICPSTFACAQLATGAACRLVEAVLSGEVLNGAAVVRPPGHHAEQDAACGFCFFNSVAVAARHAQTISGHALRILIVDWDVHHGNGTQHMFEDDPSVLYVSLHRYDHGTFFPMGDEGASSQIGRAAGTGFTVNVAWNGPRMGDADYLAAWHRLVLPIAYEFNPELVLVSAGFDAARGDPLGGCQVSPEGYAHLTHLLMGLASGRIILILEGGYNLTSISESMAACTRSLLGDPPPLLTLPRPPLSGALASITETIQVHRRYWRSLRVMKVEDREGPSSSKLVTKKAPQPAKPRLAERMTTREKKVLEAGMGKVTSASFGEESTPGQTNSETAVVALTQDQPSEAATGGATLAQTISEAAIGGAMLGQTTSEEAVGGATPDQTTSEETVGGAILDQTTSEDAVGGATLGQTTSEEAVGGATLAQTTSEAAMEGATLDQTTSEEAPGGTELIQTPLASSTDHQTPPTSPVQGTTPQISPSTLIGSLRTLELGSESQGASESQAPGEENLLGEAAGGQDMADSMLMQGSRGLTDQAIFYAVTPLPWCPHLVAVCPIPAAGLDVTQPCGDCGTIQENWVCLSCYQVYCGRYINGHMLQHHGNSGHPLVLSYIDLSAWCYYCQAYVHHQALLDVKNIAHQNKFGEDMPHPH

[2] = biological target: Heat shock protein HSP 90-alpha (Homo sapiens, UniProt P07900); assay: Displacement of GM-FITC from full-length recombinant human Hsp90-alpha after 4 hrs by fluorescence polarization assay
Histone deacetylase 8 = biological target: T2, Histone deacetylase 8 (Homo sapiens, UniProt Q9BY41); assay: Inhibition of human HDAC-8 using RHKK(Ac) as substrate by fluorescence assay
T2 sequence (Q9BY41 whole entry): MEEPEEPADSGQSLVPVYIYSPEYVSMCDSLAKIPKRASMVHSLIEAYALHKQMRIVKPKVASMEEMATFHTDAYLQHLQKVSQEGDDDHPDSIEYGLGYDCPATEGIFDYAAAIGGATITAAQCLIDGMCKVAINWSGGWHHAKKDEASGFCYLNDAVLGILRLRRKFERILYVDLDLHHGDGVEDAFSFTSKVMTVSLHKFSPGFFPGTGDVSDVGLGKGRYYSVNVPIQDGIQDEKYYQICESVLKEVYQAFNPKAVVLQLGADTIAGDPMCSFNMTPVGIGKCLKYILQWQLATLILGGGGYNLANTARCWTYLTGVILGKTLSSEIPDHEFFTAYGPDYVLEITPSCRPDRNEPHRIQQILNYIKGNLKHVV

Histone deacetylase 2 = Histone deacetylase 2 (Homo sapiens, UniProt Q92769); assay: Inhibition of human HDAC-2 using RHKK(Ac) as substrate by fluorescence assay
Histone deacetylase 4 = Histone deacetylase 4 (Homo sapiens, UniProt P56524); assay: Inhibition of human HDAC-4 using RHKK(Ac) as substrate by fluorescence assay
NCI-H460 [3] = assay: Cytotoxicity against human NCI-H460 cells assessed as growth inhibition after 72 hrs by SRB assay; assay type: functional, cell-based; details: NCI-H460, 72 h
Procedure, shortened: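 NCI-H460 cells grown in RPMI-1640 with 10% heat-inactivated FBS, seeded at about 10% confluence and allowed 24 h recovery. Exposed to graded drug concentrations or solvent for 72 h. Surviving fraction measured by sulforhodamine B. IC50 is the concentration giving a 50% drop in cell number vs vehicle, from dose-response curve fitting; mean of n=4 with SD.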

[4] = biological target: Histone deacetylase 3/Nuclear receptor corepressor 2 (HDAC3/NCoR2) (Homo sapiens, UniProt O15379); assay: Inhibition of human HDAC-3/NCOR2 using RHKK(Ac) as substrate by fluorescence assay; assay type: protein-complex assay
[5] = biological target: T3, Polyamine deacetylase HDAC10 (Homo sapiens, UniProt Q969S8); assay: Inhibition of human HDAC-10 using RHKK(Ac) as substrate by fluorescence assay
T3 sequence (Q969S8 whole entry): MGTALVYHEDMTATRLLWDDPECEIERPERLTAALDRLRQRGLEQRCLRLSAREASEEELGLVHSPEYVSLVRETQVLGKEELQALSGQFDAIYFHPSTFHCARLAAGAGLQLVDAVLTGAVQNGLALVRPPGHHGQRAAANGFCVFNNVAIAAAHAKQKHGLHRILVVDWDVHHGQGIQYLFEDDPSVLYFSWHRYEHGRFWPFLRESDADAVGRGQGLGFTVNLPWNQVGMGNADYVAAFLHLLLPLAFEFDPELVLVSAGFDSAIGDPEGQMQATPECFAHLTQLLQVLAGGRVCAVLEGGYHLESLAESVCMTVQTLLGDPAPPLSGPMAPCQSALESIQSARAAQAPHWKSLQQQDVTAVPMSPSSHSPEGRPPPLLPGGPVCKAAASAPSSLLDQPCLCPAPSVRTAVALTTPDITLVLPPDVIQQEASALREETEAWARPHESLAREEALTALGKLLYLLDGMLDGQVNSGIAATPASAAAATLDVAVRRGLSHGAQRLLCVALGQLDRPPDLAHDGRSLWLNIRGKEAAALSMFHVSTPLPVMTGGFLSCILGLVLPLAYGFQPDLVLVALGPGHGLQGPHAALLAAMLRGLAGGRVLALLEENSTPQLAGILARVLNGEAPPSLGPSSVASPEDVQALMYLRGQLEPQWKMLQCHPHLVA

Histone deacetylase 11 = biological target: T4, Histone deacetylase 11 (Homo sapiens, UniProt Q96DB2); assay: Inhibition of human HDAC-11 using RHKK(Ac) as substrate by fluorescence assay
T4 sequence (Q96DB2 whole entry): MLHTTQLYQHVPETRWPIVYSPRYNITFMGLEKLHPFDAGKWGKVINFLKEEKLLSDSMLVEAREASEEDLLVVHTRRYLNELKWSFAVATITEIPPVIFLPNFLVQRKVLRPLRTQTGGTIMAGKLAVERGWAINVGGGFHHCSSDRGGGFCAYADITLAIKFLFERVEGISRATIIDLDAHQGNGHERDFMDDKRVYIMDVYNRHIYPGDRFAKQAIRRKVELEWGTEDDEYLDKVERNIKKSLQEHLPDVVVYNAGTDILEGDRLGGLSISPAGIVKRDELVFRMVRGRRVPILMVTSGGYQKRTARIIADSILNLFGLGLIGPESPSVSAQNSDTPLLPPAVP

Mus musculus [6] = assay: (§1) In vivo inhibition of HSP90 in human GTL16 cells overexpressing c-Met xenografted in CD-1 nude mouse assessed as downregulation of CDK4 protein expression at 50 mg/kg, ip administered as q5d/week for 2 weeks starting 3 days after tumor injection measured at 6 hrs post last dose by Western blot analysis; assay type: functional, organism-based; design: dose 50 mg/kg
Mus musculus [7] = assay: as §1, with “A431” for “GTL16”, “EGFR” for “c-Met”, “EGFR” for “CDK4”, “2” for “6”; assay type: functional, organism-based; design: dose 50 mg/kg; details: A-431
NCI-H460 [8] = assay: Cell cycle arrest in human NCI-H460 cells assessed as accumulation at G2/M phase at 2 times IC50 after 24 to 72 hrs by propidium iodide staining-based FACS flow cytometric analysis; assay type: functional
[9] = Metabolic stability in human plasma assessed as compound remaining at 5 uM measured at 120 mins by LC/MS analysis; assay type: ADME, cell-free
Procedure, shortened: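 Compound added to human plasma at 5 µM final and incubated at 37 °C for up to 120 min. Samples quenched in two volumes of chilled acetonitrile and centrifuged at 4 °C. Remaining compound quantified by LC/MS.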

NCI-H460 [10] = assay: Induction of apoptosis in human NCI-H460 cells assessed as cell with hypodiploid DNA content at 2 times IC50 after 24 to 72 hrs by propidium iodide staining-based FACS flow cytometric analysis; assay type: functional
A-431 = assay: Antitumor activity against human A431 cells overexpressing EGFR xenografted in CD-1 nude mouse assessed as tumor growth inhibition at 50 mg/kg, ip administered as q5d/week for 2 weeks starting 3 days after tumor injection measured on day 5 post last dose relative to vehicle-treated control; assay type: functional, organism-based; design: dose 50 mg/kg
Procedure, shortened: (§2)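 Female athymic nude mice, 5-6 weeks old; 5 × 10^6 exponentially growing tumor cells inoculated s.c. in right flank. Treatment i.p. from day 3 after tumor injection. Tumor volume measured biweekly as d²·D/2. TVI% = 100 − (mean TV treated/mean TV control × 100), evaluated 5 days after last treatment; Mann-Whitney test vs vehicle group.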

GTL 16 = assay: Antitumor activity against human GTL16 cells overexpressing c-Met xenografted in CD-1 nude mouse assessed as tumor growth inhibition at 50 mg/kg, ip administered as q5d/week for 2 weeks starting 3 days after tumor injection measured on day 5 post last dose relative to vehicle-treated control; assay type: functional, organism-based; design: dose 50 mg/kg; procedure, shortened: as §2
Mus musculus [11] = assay: (§3) In vivo inhibition of HSP90 in human A431 cells overexpressing EGFR xenografted in CD-1 nude mouse assessed as downregulation of AKT protein expression at 50 mg/kg, ip administered as q5d/week for 2 weeks starting 3 days after tumor injection measured at 2 hrs post last dose by Western blot analysis; assay type: functional, organism-based; design: dose 50 mg/kg; details: A-431
Mus musculus [12] = assay: In vivo inhibition of HSP90 in human A431 cells overexpressing EGFR xenografted in CD-1 nude mouse assessed as induction of HSP70 protein expression at 50 mg/kg, ip administered as q5d/week for 2 weeks starting 3 days after tumor injection measured at 2 hrs post last dose by Western blot analysis; assay type: functional, organism-based; design: dose 50 mg/kg; details: A-431
Mus musculus [13] = assay: In vivo inhibition of HSP90 in human GTL16 cells overexpressing c-Met xenografted in CD-1 nude mouse assessed as induction of HSP70 protein expression at 50 mg/kg, ip administered as q5d/week for 2 weeks starting 3 days after tumor injection measured at 6 hrs post last dose by Western blot analysis; assay type: functional, organism-based; design: dose 50 mg/kg
Mus musculus [14] = assay: as §3, with “CDK4” for “AKT”; assay type: functional, organism-based; design: dose 50 mg/kg; details: A-431
Mus musculus [15] = assay: as §1, with “AKT” for “CDK4”; assay type: functional, organism-based; design: dose 50 mg/kg
Mus musculus [16] = assay: as §1, with “c-Met” for “CDK4”; assay type: functional, organism-based; design: dose 50 mg/kg
[17] = Toxicity in ip dosed CD-1 nude mouse xenografted with human A431 cells overexpressing EGFR administered as q5d/week for 2 weeks starting 3 days after tumor injection measured on day 5 post last dose; assay type: organism-based, A-431; details: in vivo
Procedure, shortened: (§4)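 Female athymic nude mice, 5–6 weeks old, implanted s.c. in the right flank with 5 × 10^6 exponentially growing tumour cells and given i.p. doses (mg/10 mL/kg) over 2 weeks starting 3 days after implantation. Toxicity endpoints were maximum body weight loss, BWL% = 100 − [(mean BW day x / mean BW day 1) × 100], and deaths occurring before the first control death.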

[18] = Toxicity in ip dosed CD-1 nude mouse xenografted with GTL16 cells overexpressing c-Met administered as q5d/week for 2 weeks starting 3 days after tumor injection measured on day 5 post last dose; assay type: organism-based; details: in vivo; procedure, shortened: as §4

Sequence of Histone deacetylase 1 (Q13547 whole entry): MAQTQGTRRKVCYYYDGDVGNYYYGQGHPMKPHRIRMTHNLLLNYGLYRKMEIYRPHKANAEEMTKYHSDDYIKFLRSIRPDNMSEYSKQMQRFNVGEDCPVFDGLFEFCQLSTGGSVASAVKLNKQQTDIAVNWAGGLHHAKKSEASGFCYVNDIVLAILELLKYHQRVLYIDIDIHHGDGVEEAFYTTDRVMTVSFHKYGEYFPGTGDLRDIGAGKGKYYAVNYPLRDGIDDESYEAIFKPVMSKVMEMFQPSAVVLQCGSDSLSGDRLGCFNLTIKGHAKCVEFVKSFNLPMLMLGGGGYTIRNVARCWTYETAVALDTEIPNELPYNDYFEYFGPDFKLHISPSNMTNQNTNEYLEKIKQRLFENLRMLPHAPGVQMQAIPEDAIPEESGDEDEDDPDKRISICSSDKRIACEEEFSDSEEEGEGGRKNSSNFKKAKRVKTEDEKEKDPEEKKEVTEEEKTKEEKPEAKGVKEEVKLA
Sequence of Histone deacetylase 4 (P56524 whole entry): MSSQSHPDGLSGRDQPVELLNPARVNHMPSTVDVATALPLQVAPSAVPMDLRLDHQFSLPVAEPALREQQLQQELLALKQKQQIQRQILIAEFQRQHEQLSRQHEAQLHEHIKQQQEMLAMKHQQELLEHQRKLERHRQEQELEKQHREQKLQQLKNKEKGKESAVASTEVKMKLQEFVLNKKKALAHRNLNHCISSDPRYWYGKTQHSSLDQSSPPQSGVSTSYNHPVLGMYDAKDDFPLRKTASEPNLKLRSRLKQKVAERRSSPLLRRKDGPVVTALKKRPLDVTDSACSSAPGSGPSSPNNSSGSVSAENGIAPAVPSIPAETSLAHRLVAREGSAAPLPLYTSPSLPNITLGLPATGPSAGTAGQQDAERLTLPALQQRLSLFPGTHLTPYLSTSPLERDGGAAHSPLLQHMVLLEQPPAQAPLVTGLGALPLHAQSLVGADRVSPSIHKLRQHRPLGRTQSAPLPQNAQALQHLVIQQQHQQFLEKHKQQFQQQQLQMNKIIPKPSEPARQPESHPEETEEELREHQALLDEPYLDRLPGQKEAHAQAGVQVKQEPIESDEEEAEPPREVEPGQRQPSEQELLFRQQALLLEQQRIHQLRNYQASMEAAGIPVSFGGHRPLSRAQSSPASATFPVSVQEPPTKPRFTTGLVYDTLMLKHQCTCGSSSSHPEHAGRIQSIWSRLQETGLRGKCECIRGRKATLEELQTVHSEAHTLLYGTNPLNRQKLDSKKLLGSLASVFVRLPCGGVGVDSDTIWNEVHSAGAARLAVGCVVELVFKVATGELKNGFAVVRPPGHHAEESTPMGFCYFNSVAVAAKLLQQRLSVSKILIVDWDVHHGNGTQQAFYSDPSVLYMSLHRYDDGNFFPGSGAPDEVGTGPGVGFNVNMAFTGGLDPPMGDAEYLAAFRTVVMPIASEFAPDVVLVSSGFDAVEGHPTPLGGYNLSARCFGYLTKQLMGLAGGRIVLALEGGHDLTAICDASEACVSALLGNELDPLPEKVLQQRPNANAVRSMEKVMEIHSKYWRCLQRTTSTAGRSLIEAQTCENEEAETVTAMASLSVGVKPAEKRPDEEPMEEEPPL
Sequence of Histone deacetylase 5 (Q9UQL6 whole entry): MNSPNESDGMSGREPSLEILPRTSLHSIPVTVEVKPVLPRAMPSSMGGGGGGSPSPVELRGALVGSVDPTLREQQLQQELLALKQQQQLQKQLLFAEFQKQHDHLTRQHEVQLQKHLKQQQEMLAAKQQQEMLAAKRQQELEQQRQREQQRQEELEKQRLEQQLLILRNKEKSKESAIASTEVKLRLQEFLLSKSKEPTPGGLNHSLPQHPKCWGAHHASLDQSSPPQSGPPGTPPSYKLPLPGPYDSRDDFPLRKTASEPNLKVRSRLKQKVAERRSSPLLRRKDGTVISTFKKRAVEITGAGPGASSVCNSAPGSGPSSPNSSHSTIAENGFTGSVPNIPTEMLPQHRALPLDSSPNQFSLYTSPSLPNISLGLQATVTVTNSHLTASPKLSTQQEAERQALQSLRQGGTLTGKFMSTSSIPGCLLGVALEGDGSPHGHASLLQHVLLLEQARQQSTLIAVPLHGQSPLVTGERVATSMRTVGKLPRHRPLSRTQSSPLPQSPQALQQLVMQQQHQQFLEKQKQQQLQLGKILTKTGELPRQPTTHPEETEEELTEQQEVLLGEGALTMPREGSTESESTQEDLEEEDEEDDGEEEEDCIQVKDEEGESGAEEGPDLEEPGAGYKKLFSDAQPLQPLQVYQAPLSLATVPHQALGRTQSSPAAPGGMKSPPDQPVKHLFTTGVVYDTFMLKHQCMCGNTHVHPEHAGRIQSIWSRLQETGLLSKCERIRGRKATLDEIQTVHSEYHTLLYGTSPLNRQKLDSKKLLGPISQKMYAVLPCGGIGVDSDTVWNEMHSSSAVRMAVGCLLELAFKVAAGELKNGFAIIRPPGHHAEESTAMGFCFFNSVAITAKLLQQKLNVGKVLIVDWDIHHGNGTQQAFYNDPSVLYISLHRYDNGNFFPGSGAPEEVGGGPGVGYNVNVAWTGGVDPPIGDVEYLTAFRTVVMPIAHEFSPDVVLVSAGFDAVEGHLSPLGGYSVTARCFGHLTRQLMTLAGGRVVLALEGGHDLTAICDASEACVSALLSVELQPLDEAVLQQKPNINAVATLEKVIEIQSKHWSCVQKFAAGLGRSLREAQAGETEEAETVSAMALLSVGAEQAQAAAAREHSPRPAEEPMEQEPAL
Sequence of Histone deacetylase 2 (Q92769 whole entry): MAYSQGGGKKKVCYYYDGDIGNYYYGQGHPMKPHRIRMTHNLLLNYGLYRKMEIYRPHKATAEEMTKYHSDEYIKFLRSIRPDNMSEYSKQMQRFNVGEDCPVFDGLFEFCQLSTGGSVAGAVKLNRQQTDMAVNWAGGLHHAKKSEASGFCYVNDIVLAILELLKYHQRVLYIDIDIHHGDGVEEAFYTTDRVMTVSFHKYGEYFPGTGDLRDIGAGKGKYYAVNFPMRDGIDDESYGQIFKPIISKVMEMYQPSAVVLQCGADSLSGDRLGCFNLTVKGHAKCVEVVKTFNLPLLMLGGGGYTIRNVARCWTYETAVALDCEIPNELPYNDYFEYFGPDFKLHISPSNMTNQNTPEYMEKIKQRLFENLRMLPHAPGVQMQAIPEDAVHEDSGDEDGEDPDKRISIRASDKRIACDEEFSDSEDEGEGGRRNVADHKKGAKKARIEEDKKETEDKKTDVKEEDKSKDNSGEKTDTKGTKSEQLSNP

CC(C)c1cc(-n2nnc(C(=O)NCCCCCCC(=O)NO)c2-c2ccc(CN3CCOCC3)cc2)c(O)cc1O
pIC50 (Histone deacetylase 5): 5.72
pIC50 (Histone deacetylase 1): 5.51
pIC50 [1]: 7.92
pIC50 [2]: 7.51
pIC50 (Histone deacetylase 8): 6.14
pIC50 (Histone deacetylase 2): 5.25
pIC50 (Histone deacetylase 4): 4.15
pIC50 (NCI-H460 [3]): < 6.00
pIC50 [4]: 5.55
pIC50 [5]: 5.49
pIC50 (Histone deacetylase 11): 5.75

CCNC(=O)c1noc(-c2cc(C(C)C)c(O)cc2O)c1-c1ccc(CN2CCOCC2)cc1 [LUMINESPIB]
inhibition (Mus musculus [6]): Active
inhibition (Mus musculus [7]): Active
Activity (NCI-H460 [8]): Active
remaining at 2 h, 5 µM [9]: 56%
Activity (NCI-H460 [10]): Active
TGI (A-431): Active
TGI (GTL 16): Active
inhibition (Mus musculus [11]): Active
inhibition (Mus musculus [12]): Active
inhibition (Mus musculus [13]): Active
inhibition (Mus musculus [14]): Active
inhibition (Mus musculus [15]): Active
inhibition (Mus musculus [16]): Active
MTD at 2 weeks [17]: 50 mg/kg
MTD at 2 weeks [18]: 50 mg/kg
